21 compounds from ChEMBL document CHEMBL3784986, “Discovery and Characterization of Biased Allosteric Agonists of the Chemokine Receptor CXCR3” (J Med Chem, 2016) can be followed below.

Data set [1] is described as follows: Cytotoxicity against HEK293T cells expressing CXCR3 at 10 uM incubated overnight by ApoTox-Glo Triplex assay. In kind it is cell-based. The note with it: human, hek-293t. In outline:
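10,000 HEK293T cells stably expressing CXCR3 incubated overnight with compound at 10 µM. ApoTox-Glo triplex. Viability read by fluorescence at 400Ex/505Em (GF-AFC) and cytotoxicity at 485Ex/520Em (bis-AAF-R110), each after a 30 min reagent step. Caspase-3/7 luminescence then read after a further 30 min.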

Data set [2] addresses T1, C-X-C chemokine receptor type 3 (Homo sapiens) (UniProt P49682).
T1 sequence (whole entry): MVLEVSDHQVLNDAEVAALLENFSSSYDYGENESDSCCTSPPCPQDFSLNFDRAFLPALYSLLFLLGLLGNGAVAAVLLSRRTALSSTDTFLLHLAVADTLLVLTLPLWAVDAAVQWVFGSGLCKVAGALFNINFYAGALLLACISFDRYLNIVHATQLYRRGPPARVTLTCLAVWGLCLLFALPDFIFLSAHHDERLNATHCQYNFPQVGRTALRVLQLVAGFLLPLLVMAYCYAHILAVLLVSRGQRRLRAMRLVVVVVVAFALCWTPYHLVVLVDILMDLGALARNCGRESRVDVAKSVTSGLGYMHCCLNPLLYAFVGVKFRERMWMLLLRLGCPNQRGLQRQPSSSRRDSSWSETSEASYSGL
Nature of the data set: Positive allosteric modulation of ProLink2-tagged wild type CXCR3 (unknown origin) expressed in HEK293T cells assessed as beta-arrestin-2 recruitment incubated for 4 hrs by chemiluminescence-based microplate reader method relative to CXCL11. In kind it is cell-based. The note with it: HEK-293T. Summed up: (§1)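 HEK293 cells stably expressing β-gal enzyme acceptor, transiently transfected with PK1- or PK2-tagged wild-type CXCR3, 2000 cells/well, grown overnight at 37 °C. Compounds or CXCL11 in PBS pH 7.4 with 0.20% BSA added for 4 h. Detection mix 60 min at room temperature, then chemiluminescence read. Efficacy expressed as % of CXCL11 effect. Two to three experiments in triplicate.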
In general terms: Arrestin recruitment assays detect the binding of arrestin to an activated receptor.

Data set [3] deals with T1, C-X-C chemokine receptor type 3 (Homo sapiens). The experiment in a line: Positive allosteric modulation of human CXCR3 expressed in HEK293T cell membranes after 30 mins by [35S]GTPgammaS incorporation assay relative to CXCL11. The note with it: HEK-293T. In kind it is functional. Summed up: (§2)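 Membranes from HEK293 cells stably expressing CXCR3 (30 µg/mL protein) in 20 mM HEPES, 10 mM MgCl2, 100 mM NaCl, 100 mg/L saponin, pH 7.4. Compound plus 1 µM GDP preincubated 30 min at 37 °C, then 0.10 nM [35S]GTPγS added for 30 min at 37 °C. Filtered on GF/B and counted. Efficacy expressed as % of CXCL11. Three experiments in triplicate, pEC50 by nonlinear regression.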
(In general: Binding of GTPγS marks nucleotide exchange on a G protein.)

The target is the same in data set [4]. The experiment in a line: Positive allosteric modulation of ProLink1-tagged wild type CXCR3 (unknown origin) expressed in HEK293T cells assessed as beta-arrestin-2 recruitment incubated for 4 hrs by chemiluminescence-based microplate reader method relative to CXCL11. In kind it is cell-based. The conditions noted are these: HEK-293T. In outline: as §1
The target is the same in data set [5]. Nature of the data set: Inhibition of CXCL10-mediated activation of human CXCR3 expressed in HEK cells. The class given is cell-based. The note with it: HEK293.
For data set [6] the target is unchanged. The experiment in a line: Inhibition of CXCL11-mediated activation of human CXCR3 expressed in HEK cells. In kind it is cell-based. The note with it: HEK293.
The target is the same in data set [7]. The experiment in a line: Positive allosteric modulation of human CXCR3 expressed in HEK293T cell membranes after 30 mins by [35S]GTPgammaS incorporation assay. The class given is functional. The note with it: HEK-293T. In outline: as §2
For data set [8] the target is unchanged. The experiment in a line: Positive allosteric modulation of ProLink1-tagged wild type CXCR3 (unknown origin) expressed in HEK293T cells assessed as beta-arrestin-2 recruitment incubated for 4 hrs by chemiluminescence-based microplate reader method. In kind it is cell-based. The conditions noted are these: HEK-293T. In outline: as §1

Activity calls are given as the source filed them. No cut-off for these calls is given here.

In the case of `CC(C)(C)OC(=O)N[C@@H](CCCCNC(=O)[C@@H]1Cc2ccccc2CN1)C(=O)NCC(c1ccccc1)c1ccccc1`, the Activity entry in data set [1] is on record as “Non-toxic”. Also, the Efficacy in data set [2] is 79%; in data set [3] it was 34%; in data set [4] it was 31%. The inhibition result in data set [5] and in data set [6] was “inactive” in each case.
With `CN1CCN(C(=O)CCC(=O)N2Cc3ccccc3C[C@H]2C(=O)NCCCC[C@H](NC(=O)OC(C)(C)C)C(=O)NCC(c2ccccc2)c2ccccc2)CC1`, the pEC50 result in data set [7] and in data set [8] was “inactive” each time. Moreover, the Efficacy entry in data set [3] and in data set [4] was “inactive” throughout. Moreover, the inhibition entry in data set [5] and in data set [6] was “inactive” in each case.
`N[C@H](CCCCNC(=O)[C@@H]1Cc2ccccc2CN1C(=O)CCC(=O)c1ccccc1)C(=O)NCC(c1ccccc1)c1ccccc1`: the results for the Efficacy in data set [2], in data set [3] and in data set [4] were 79%, 25% and 28%, respectively. Further, the inhibition result in data set [5] and in data set [6] was “inactive” each time.
For `CC(C)(C)OC(=O)NCCCC[C@@H](NC(=O)[C@@H]1Cc2ccccc2CN1C(=O)CCC(=O)c1ccccc1)C(=O)NCC(c1ccccc1)c1ccccc1`, the results for the Efficacy in data set [2], in data set [3] and in data set [4] were 30%, 33% and 36%, respectively.
Take `N[C@@H](CCCCNC(=O)[C@@H]1Cc2ccccc2CN1C(=O)CCCC(=O)c1ccccc1)C(=O)NCC(c1ccccc1)c1ccccc1`: the pEC50 result in data set [7] was “inactive”. Further, the Efficacy in data set [2] stood at 91%; in data set [4], 20%. The Efficacy result in data set [3] is “inactive”. Besides, the inhibition entry in data set [5] and in data set [6] was “inactive” each time.
On to `CC(C)(C)OC(=O)N[C@@H](CCCCNC(=O)[C@@H]1Cc2ccccc2CN1C(=O)CCCC(=O)c1ccccc1)C(=O)NCC(c1ccccc1)c1ccccc1`, for which the Activity result in data set [1] is recorded as “Non-toxic”. Moreover, the pEC50 entry in data set [7] is “inactive”. Besides, the Efficacy in data set [2] is 56%; in data set [4] it was 20%. Further, the Efficacy entry in data set [3] is “inactive”. Besides, the inhibition result in data set [5] and in data set [6] was “inactive” throughout.
On to `CC(C)(C)OC(=O)N[C@@H](CCCCNC(=O)[C@@H]1Cc2ccccc2CN1C(=O)CCc1ccccc1)C(=O)NCC(c1ccccc1)c1ccccc1`, for which the Activity result in data set [1] is “Non-toxic”. In addition, the Efficacy in data set [2] was found to be 29%; in data set [3], 30%; in data set [4], 19%. For the same compound, the inhibition result in data set [5] and in data set [6] was “inactive” each time.
As to `CC(C)(C)OC(=O)N[C@@H](CCCCNC(=O)[C@@H]1Cc2ccccc2CN1C(=O)CCC(=O)N1CCCCC1)C(=O)NCC(c1ccccc1)c1ccccc1`, the pEC50 result in data set [7] and in data set [8] was “inactive” throughout. Also, the Efficacy entry in data set [3] and in data set [4] was “inactive” each time. Moreover, the inhibition result in data set [5] and in data set [6] was “inactive” in each case.
For `CC(=O)CCC(=O)N1Cc2ccccc2C[C@H]1C(=O)NCCCC[C@H](NC(=O)OC(C)(C)C)C(=O)NCC(c1ccccc1)c1ccccc1`, the Activity entry in data set [1] was “Non-toxic”. Further, the pEC50 entry in data set [7] is “inactive”. Moreover, the Efficacy in data set [2] was 63%; in data set [4] it was 34%. Also, the Efficacy entry in data set [3] is “inactive”. In addition, the inhibition result in data set [5] and in data set [6] was “inactive” each time.
Take `N[C@@H](CCCCNC(=O)[C@@H]1Cc2ccccc2CN1C(=O)CCC(=O)c1ccccc1)C(=O)NCC(c1ccccc1)c1ccccc1`: the pEC50 entry in data set [7] was “inactive”. Moreover, the Efficacy in data set [2] is 27%; in data set [4], 17%. Further, the Efficacy result in data set [3] is “inactive”. Besides, the inhibition result in data set [5] and in data set [6] was “inactive” throughout.
Consider `CC(C)(C)OC(=O)N[C@@H](CCCCNC(=O)[C@@H]1Cc2ccccc2CN1C(=O)CCC(=O)N1CCOCC1)C(=O)NCC(c1ccccc1)c1ccccc1`, for which the pEC50 entry in data set [7] and in data set [8] was “inactive” each time. Besides, the Efficacy result in data set [3] and in data set [4] was “inactive” each time. For the same compound, the inhibition result in data set [5] and in data set [6] was “inactive” each time.
For `N[C@@H](CCCCNC(=O)[C@@H]1Cc2ccccc2CN1)C(=O)NCC(c1ccccc1)c1ccccc1`, the Efficacy stood at 85% in data set [2], 40% in data set [3] and 14% in data set [4]. Further, the inhibition entry in data set [5] and in data set [6] was “inactive” throughout.
In the case of `CC(C)(C)OC(=O)N[C@H](CCCCNC(=O)[C@@H]1Cc2ccccc2CN1C(=O)CCC(=O)c1ccccc1)C(=O)NCC(c1ccccc1)c1ccccc1`, the Activity entry in data set [1] is “Non-toxic”. The pEC50 result in data set [7] was “inactive”. Further, the Efficacy in data set [2] came to 88%; in data set [4], 16%. Further, the Efficacy entry in data set [3] is “inactive”. Also, the inhibition entry in data set [5] and in data set [6] was “inactive” throughout.
In the case of `CC(C)(C)OC(=O)NCCCC[C@H](NC(=O)OCc1ccccc1)C(=O)NCC(c1ccccc1)c1ccccc1`, the Activity result in data set [1] is reported as “Non-toxic”.
As to `CC(C)(C)OC(=O)N[C@@H](CCCCNC(=O)[C@@H]1Cc2ccccc2CN1C(=O)CCC(=O)c1ccc(S(C)(=O)=O)cc1)C(=O)NCC(c1ccccc1)c1ccccc1`, the Activity result in data set [1] is “Non-toxic”. The compound further registered an Efficacy in data set [3] of 25%. In addition, in data set [8], the pEC50 entry is “inactive”. The Efficacy entry in data set [4] was “inactive”. The inhibition result in data set [5] and in data set [6] was “inactive” throughout.
Regarding `NCCCC[C@@H](NC(=O)[C@@H]1Cc2ccccc2CN1C(=O)CCC(=O)c1ccccc1)C(=O)NCC(c1ccccc1)c1ccccc1`, the Efficacy in data set [2] is 198%; in data set [3], 85%; in data set [4], 108%.
For `CC(C)(C)OC(=O)N[C@@H](CCCCNC(=O)[C@@H]1Cc2ccccc2CN1C(=O)CCCc1ccccc1)C(=O)NCC(c1ccccc1)c1ccccc1`, in data set [1], the Activity result is “Non-toxic”. Further, the Efficacy in data set [3] was determined as 29%. The pEC50 result in data set [8] was “inactive”. For the same compound, the Efficacy entry in data set [4] was “inactive”. In addition, the inhibition result in data set [5] and in data set [6] was “inactive” throughout.
On to `NCCCC[C@H](NC(=O)[C@@H]1Cc2ccccc2CN1C(=O)CCC(=O)c1ccccc1)C(=O)NCC(c1ccccc1)c1ccccc1.O=C(O)C(F)(F)F`, for which the figures for the Activity entry in data set [1] and in data set [7] were “Non-toxic” and “Dose-dependent effect”, respectively. The Efficacy in data set [3] was 109%; in data set [4] it was 139%.
In the case of `COc1ccc(C(=O)CCC(=O)N2Cc3ccccc3C[C@H]2C(=O)NCCCC[C@H](NC(=O)OC(C)(C)C)C(=O)NCC(c2ccccc2)c2ccccc2)cc1OC`, the Activity entry in data set [1] is on record as “Non-toxic”. In data set [3], this compound gave an Efficacy of 18%. In data set [8], the pEC50 entry was “inactive”. Moreover, in data set [4], the Efficacy result was “inactive”. The inhibition entry in data set [5] and in data set [6] was “inactive” throughout.
For the compound `CC(C)(C)OC(=O)N[C@H](CCCCNC(=O)[C@@H]1Cc2ccccc2CN1)C(=O)NCC(c1ccccc1)c1ccccc1`, in data set [1], the Activity entry is listed as “Non-toxic”. The inhibition entry in data set [5] and in data set [6] was “inactive” in each case.
`CC(C)(C)OC(=O)N[C@@H](CCCCNC(=O)[C@@H]1Cc2ccccc2CN1C(=O)CCC(=O)c1ccc(F)cc1)C(=O)NCC(c1ccccc1)c1ccccc1`: in data set [1], the Activity result is “Non-toxic”. This compound had an Efficacy in data set [3] of 20%. For the same compound, in data set [8], the pEC50 result was “inactive”. Moreover, the Efficacy result in data set [4] is “inactive”. Further, the inhibition entry in data set [5] and in data set [6] was “inactive” in each case.
